Calls of active or inactive are those of the source. No rule for the calls is given here.
Key:
Trypanosoma cruzi = assay: Antiparasitic activity against Trypanosoma cruzi T2 epimastigotes assessed as growth inhibition at 25 uM after 5 days; format: functional
Outline: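 Late-log epimastigotes were grown axenically at 28 °C in BHI-tryptose with 5% fetal calf serum and seeded at 2×10^6/mL in medium containing compound (DMSO stock; final DMSO ≤1%, 1% DMSO control). Growth was read as A590 at day 0 and day 5. Inhibition = {1 − [(Ap − A0p)/(Ac − A0c)]} × 100. Means of two experiments.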

[1] = Selectivity for Trypanosoma cruzi triosephosphate isomerase over human triosephosphate isomerase
[2] = biological target: Triosephosphate isomerase, glycosomal (Trypanosoma cruzi) (UniProt P52270); assay: Inhibition of Trypanosoma cruzi triosephosphate isomerase at 400 uM after 2 hrs
Chain of Triosephosphate isomerase, glycosomal (Trypanosoma cruzi) (P52270 whole entry): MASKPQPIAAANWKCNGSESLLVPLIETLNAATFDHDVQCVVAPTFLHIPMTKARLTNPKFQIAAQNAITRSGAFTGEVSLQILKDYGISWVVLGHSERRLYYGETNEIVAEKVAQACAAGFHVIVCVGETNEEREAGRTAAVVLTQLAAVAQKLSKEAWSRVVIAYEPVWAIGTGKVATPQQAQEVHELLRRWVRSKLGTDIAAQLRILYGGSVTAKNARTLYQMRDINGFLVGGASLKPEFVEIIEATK
Outline: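 Recombinant E. coli-expressed enzyme, dialyzed into 100 mM triethanolamine/10 mM EDTA pH 7.4, was incubated with compound (DMSO stock) in 100 mM triethanolamine, 10 mM EDTA, pH 7.4, 10% DMSO at 36 °C for 2 h. An aliquot was then assayed for activity (glyceraldehyde 3-phosphate to dihydroxyacetone phosphate, α-glycerol phosphate dehydrogenase-coupled) with 5 ng enzyme. Irreversible inhibition was scored as loss of activity; means of two experiments.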

CCN(CC)CCCNS(=O)(=O)NCCCN(CC)CC
Activity (Trypanosoma cruzi): Active
Ratio [1]: > 4
inhibition [2]: 0%

CCNC(=S)N/N=C/c1ccc([N+](=O)[O-])o1
Activity (Trypanosoma cruzi): Active
Ratio [1]: > 4
inhibition [2]: 3%

CCCCNC(=O)N/N=C/c1c(-c2ccccc2)no[n+]1[O-]
Activity (Trypanosoma cruzi): Active
Ratio [1]: > 4
inhibition [2]: 27%

CCOC(=O)CN(Cc1ccc(OC)cc1)c1ccc([N+](=O)[O-])cc1[N+](=O)[O-]
Activity (Trypanosoma cruzi): Active
Ratio [1]: > 4
inhibition [2]: 10%

O=[N+]([O-])c1ccc2c(c1)c(OCc1ccccc1)nn2CCOCCN1CCN(C/C=C/c2ccccc2)CC1
Activity (Trypanosoma cruzi): Active
Ratio [1]: > 4
inhibition [2]: 18%

Cc1nnsc1CO
Activity (Trypanosoma cruzi): Active
Ratio [1]: > 4
inhibition [2]: 29%

O=C1CC(=O)N(CCc2ccccc2)S(=O)(=O)N1CCc1ccccc1
Activity (Trypanosoma cruzi): Active
Ratio [1]: > 4
inhibition [2]: 0%

N#Cc1ccc(C=Cc2ccc3no[n+]([O-])c3c2)cc1
Activity (Trypanosoma cruzi): Active
Ratio [1]: > 4
inhibition [2]: 0%

CCOC(=O)c1nsc(-c2cc(C(C)(C)C)c(O)c(C(C)(C)C)c2)n1
Activity (Trypanosoma cruzi): Active
Ratio [1]: > 4
inhibition [2]: 65%

Cc1nnc[n+]([O-])c1/C=C/c1ccc(N(C)C)cc1
Activity (Trypanosoma cruzi): Active
Ratio [1]: > 4
inhibition [2]: 8%

O=[N+]([O-])c1ccc(/C=N/NC(=S)Nc2ccccc2)o1
Activity (Trypanosoma cruzi): Active
Ratio [1]: > 4
inhibition [2]: 17%

COc1nn(CCOCCN2CCN(C/C=C/c3ccccc3)CC2)c2ccc([N+](=O)[O-])cc12
Activity (Trypanosoma cruzi): Active
Ratio [1]: > 4
inhibition [2]: 0%

O=C(N/N=C/c1ccc([N+](=O)[O-])o1)N1CCOCC1
Activity (Trypanosoma cruzi): Active
Ratio [1]: > 4
inhibition [2]: 0%

[O-][N+]1=c2ccc(Br)cc2=[N+]([O-])C12CCCC2
Activity (Trypanosoma cruzi): Active
Ratio [1]: > 4
inhibition [2]: 23%

Cc1nncnc1CC(c1ccc([N+](=O)[O-])cc1)[N+]1([O-])CCOCC1 (stereo unspecified)
Activity (Trypanosoma cruzi): Active
Ratio [1]: > 4
inhibition [2]: 38%

O=S(=O)(NCc1ccccc1)NCc1ccccc1
Activity (Trypanosoma cruzi): Active
Ratio [1]: > 4
inhibition [2]: 76%

COC(=O)/C=C/c1ccc2no[n+]([O-])c2c1
Activity (Trypanosoma cruzi): Active
Ratio [1]: > 4
inhibition [2]: 8%

O=C(O)c1ccc(/C=C\c2ccc3no[n+]([O-])c3c2)cc1
Activity (Trypanosoma cruzi): Active
Ratio [1]: > 4
inhibition [2]: 6%

Cc1no[n+]([O-])c1/C=N/NC(N)=O
Activity (Trypanosoma cruzi): Active
Ratio [1]: > 4
inhibition [2]: 2%

CC1(C)[N+]([O-])=c2ccc(/C=C/c3ccccc3)cc2=[N+]1[O-]
Activity (Trypanosoma cruzi): Active
Ratio [1]: > 4
inhibition [2]: 0%

C=CCNC(=S)N/N=C/c1ccc([N+](=O)[O-])s1
Activity (Trypanosoma cruzi): Active
Ratio [1]: > 4
inhibition [2]: 58%

O=C(N/N=C/c1ccc([N+](=O)[O-])o1)Oc1ccccc1
Activity (Trypanosoma cruzi): Active
Ratio [1]: > 4
inhibition [2]: 27%

CNC(=S)N/N=C/c1ccc([N+](=O)[O-])o1
Activity (Trypanosoma cruzi): Active
Ratio [1]: > 4
inhibition [2]: 22%

O=[N+]([O-])c1ccccc1C=Cc1ccc2no[n+]([O-])c2c1
Activity (Trypanosoma cruzi): Active
Ratio [1]: > 4
inhibition [2]: 11%

O=Cc1cccc(OCCCN2C(=O)c3ccccc3C2=O)c1
Activity (Trypanosoma cruzi): Active
Ratio [1]: > 4
inhibition [2]: 0%

O=S(=O)(/C=C/c1ccc2no[n+]([O-])c2c1)c1ccc(F)cc1
Activity (Trypanosoma cruzi): Active
Ratio [1]: > 4
inhibition [2]: 15%

CC1(C)[N+]([O-])=c2ccc(/C=C/c3ccc4c(c3)OCO4)cc2=[N+]1[O-]
Activity (Trypanosoma cruzi): Active
Ratio [1]: > 4
inhibition [2]: 23%

COC(=O)N/N=C/c1ccc2nonc2c1
Activity (Trypanosoma cruzi): Active
Ratio [1]: > 4
inhibition [2]: 16%

C=C(C)CNC(=O)N/N=C/c1ccc([N+](=O)[O-])o1
Activity (Trypanosoma cruzi): Active
Ratio [1]: > 4
inhibition [2]: 6%

O=[N+]([O-])c1ccc2c(c1)[n+]([O-])c1n2CCC1
Activity (Trypanosoma cruzi): Active
Ratio [1]: > 4
inhibition [2]: 35%

[O-][n+]1onc2ccc(C=Cc3ccc(Br)cc3)cc21
Activity (Trypanosoma cruzi): Active
Ratio [1]: > 4
inhibition [2]: 22%

CC(=O)Oc1c(C)c(C)c2c(c1C)CCC(C)(C(=O)NCCOc1c(S(=O)(=O)c3ccccc3)no[n+]1[O-])O2 (stereo unspecified)
Activity (Trypanosoma cruzi): Active
Ratio [1]: > 4
inhibition [2]: 25%

[O-][N+]1=c2cc(Cl)c(Cl)cc2=[N+]([O-])C12CCCC2
Activity (Trypanosoma cruzi): Active
Ratio [1]: > 4
inhibition [2]: 56%

NC(=O)N/N=C/c1ccc2no[n+]([O-])c2c1
Activity (Trypanosoma cruzi): Active
Ratio [1]: > 4
inhibition [2]: 73%

O=Cc1c(-c2ccccc2)no[n+]1[O-]
Activity (Trypanosoma cruzi): Active
Ratio [1]: > 4
inhibition [2]: 53%

Cc1nnc(C)[n+]([O-])c1/C=C/c1ccc(N(C)C)cc1
Activity (Trypanosoma cruzi): Active
Ratio [1]: > 4
inhibition [2]: 26%

Cc1ccc(S(=O)(=O)NCc2ccco2)cc1
Activity (Trypanosoma cruzi): Active
Ratio [1]: > 4
inhibition [2]: 8%

[O-][n+]1onc2ccc(/C=N/NC(=S)Nc3ccccc3)cc21
Activity (Trypanosoma cruzi): Active
Ratio [1]: > 4
inhibition [2]: 60%

CC1(C)[N+]([O-])=c2ccc(CN3CCN(C/C=C/c4ccccc4)CC3)cc2=[N+]1[O-]
Activity (Trypanosoma cruzi): Active
Ratio [1]: > 4
inhibition [2]: 31%

COc1ccc(/C=C/c2c(C)nnc[n+]2[O-])cc1
Activity (Trypanosoma cruzi): Active
Ratio [1]: > 4
inhibition [2]: 11%

O=S(=O)(NC1CCCCC1)NC1CCCCC1
Activity (Trypanosoma cruzi): Active
Ratio [1]: > 4
inhibition [2]: 0%

CN(CCCN(C)Cc1cccc2ccccc12)Cc1cccc2ccccc12
Activity (Trypanosoma cruzi): Active
Ratio [1]: > 4
inhibition [2]: 55%

O=C(/C=C/c1ccc2c(c1)OCO2)c1ccccc1O
Activity (Trypanosoma cruzi): Active
Ratio [1]: > 4
inhibition [2]: 29%

O=C(/C=C/c1ccc([N+](=O)[O-])o1)N1CCN(C/C=C/c2ccccc2)CC1
Activity (Trypanosoma cruzi): Active
Ratio [1]: > 4
inhibition [2]: 0%

O=C(/C=C/c1ccccc1)c1ccccc1O
Activity (Trypanosoma cruzi): Active
Ratio [1]: > 4
inhibition [2]: 15%

Nc1ccc2c(c1)[n+]([O-])c1cc(Br)ccc1[n+]2[O-]
Activity (Trypanosoma cruzi): Active
Ratio [1]: > 4
inhibition [2]: 59%

NS(=O)(=O)NCc1ccccc1
Activity (Trypanosoma cruzi): Active
Ratio [1]: > 4
inhibition [2]: 0%

O=[N+]([O-])c1ccc2c(c1)c(OCc1ccccc1)nn2CCOCCN1CCSCC1
Activity (Trypanosoma cruzi): Active
Ratio [1]: > 4
inhibition [2]: 12%

COCCNC(=O)N/N=C/C=C/c1ccc([N+](=O)[O-])o1
Activity (Trypanosoma cruzi): Active
Ratio [1]: > 4
inhibition [2]: 0%

CC1[N+]([O-])=c2ccc(Cc3ccccc3)cc2=[N+]1[O-] (stereo unspecified)
Activity (Trypanosoma cruzi): Active
Ratio [1]: > 4
inhibition [2]: 25%

COc1ccc(NCc2c(-c3ccccc3)no[n+]2[O-])cc1
Activity (Trypanosoma cruzi): Active
Ratio [1]: > 4
inhibition [2]: 39%

O=Cc1ccc(OCc2ccc3no[n+]([O-])c3c2)cc1
Activity (Trypanosoma cruzi): Active
Ratio [1]: > 4
inhibition [2]: 0%

Cc1c(C=O)no[n+]1[O-]
Activity (Trypanosoma cruzi): Active
Ratio [1]: > 4
inhibition [2]: 27%

CCNC(=S)N/N=C/C=C/c1ccc([N+](=O)[O-])o1
Activity (Trypanosoma cruzi): Active
Ratio [1]: > 4
inhibition [2]: 21%

O=[N+]([O-])c1ccc(N2CCOCC2)c([N+](=O)[O-])c1
Activity (Trypanosoma cruzi): Active
Ratio [1]: > 4
inhibition [2]: 19%

CCCCCCNC(=O)N/N=C/c1ccc([N+](=O)[O-])s1
Activity (Trypanosoma cruzi): Active
Ratio [1]: > 4
inhibition [2]: 14%

CCCCNC(=O)c1ccc2no[n+]([O-])c2c1
Activity (Trypanosoma cruzi): Active
Ratio [1]: > 4
inhibition [2]: 12%

Cc1ccc2c(c1)[n+]([O-])c(C)n2O
Activity (Trypanosoma cruzi): Active
Ratio [1]: > 4
inhibition [2]: 6%

CCCN(CCCCCn1nc(OCc2ccccc2)c2cc([N+](=O)[O-])ccc21)CCC(C)C1CC=C(C)CC1 (stereo unspecified)
Activity (Trypanosoma cruzi): Active
Ratio [1]: > 4
inhibition [2]: 11%

CCCCCCN/N=C/c1no[n+]([O-])c1C
Activity (Trypanosoma cruzi): Active
Ratio [1]: > 4
inhibition [2]: 55%

C/C(=C\c1ccc(N(C)C)cc1)[N+](=O)[O-]
Activity (Trypanosoma cruzi): Active
Ratio [1]: > 4
inhibition [2]: 24%

CCCCCCOC(=O)N/N=C/C=C/c1ccc([N+](=O)[O-])o1
Activity (Trypanosoma cruzi): Active
Ratio [1]: > 4
inhibition [2]: 39%

Oc1ccc(N/C(S)=N/c2ccccc2)cc1
Activity (Trypanosoma cruzi): Active
Ratio [1]: > 4
inhibition [2]: 24%

[O-][N+]1=c2ccc(/C=N/O)cc2=[N+]([O-])C12CCCC2
Activity (Trypanosoma cruzi): Active
Ratio [1]: > 4
inhibition [2]: 2%

O=Cc1ccc2no[n+]([O-])c2c1
Activity (Trypanosoma cruzi): Active
Ratio [1]: > 4
inhibition [2]: 14%

O=S(=O)(NCCc1ccccc1)NCCc1ccccc1
Activity (Trypanosoma cruzi): Active
Ratio [1]: > 4
inhibition [2]: 0%

C=CCNC(=S)N/N=C/c1ccc2no[n+]([O-])c2c1
Activity (Trypanosoma cruzi): Active
Ratio [1]: > 4
inhibition [2]: 14%
